Reference: article PMC4073670 (Nature, 2011)
“And” between values parts separate entries of the source, which are not always exact repeats. Equal entries are not always repeated. Square brackets hold non-standard residues; d marks the D form. Ends that are not written are not given here.

Columns and labels:
[1] = system: ends of K19 fibers; assay: Nanogold localization to fiber ends, electron microscopy blind counting; format: binding, human; conditions: for nanogold at fiber ends, significance vs nanogold alone: z-test versus unconjugated nanogold
Method in brief: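 Cys-GGG-extended D-peptides were coupled to monomaleimido nanogold for 1 h at room temperature, and unbound peptide was removed by 10-kDa filtration. Conjugate (10 nM) was incubated 1 h with sonicated, heparin-free K19 fibers (1.67 μM by monomer) in 25 mM MOPS pH 7.2. Gold was enlarged with Goldenhance before EM. Particles within a 15 nm cutoff were scored as end- or side-bound by a blinded microscopist.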

[2] = system: K19 fibers; assay: Nanogold binding to K19 fibers, electron microscopy blind counting; set-up: species or system human; conditions: z-test versus unconjugated nanogold
Method in brief: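 Cys-Gly3-extended test D-peptide or scrambled control (60 nmol) was conjugated to 6 nmol monomaleimido nanogold (1 h, room temperature) and freed of peptide by 10 kDa cut-off. K19 fibers (100 μM K19, 25 μM heparin, overnight at 37°C, pH 7.4) were sonicated and washed. 10 nM conjugate or control was incubated 1 h with 1.67 μM fibers (by monomer) in 25 mM MOPS pH 7.2, then gold-enhanced for EM. Fiber-bound particles were counted blind as end or side.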

[3] = system: soluble VQIVYK; assay: 1H NMR binding to soluble VQIVYK; conditions: even at 70-fold molar excess of soluble VQIVYK, pH 5.0, 283 K
[4] = system: VQIVYK; assay: VQIVYK inhibition assay; format: biochemical; conditions: 25 mM MOPS pH 7.2, 100 μM ThS, room temperature; for VQIVYK fibrillation inhibition, equimolar peptide: equimolar ratio with VQIVYK
[5] = system: tau K19; assay: Tau K19 inhibition assay; format: biochemical, human; conditions: equimolar ratio with K19; 50 μM K19, pH 7.4, 37°C, quiescent
Method in brief: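 K19 was expressed in E. coli BL21(DE3) with 1 mM IPTG and purified by boiling and cation exchange. Reactions held 50 μM K19 in 250 mM sodium phosphate pH 7.4 with 1 mM DTT, 12.5 μM heparin (6000 MW) and 10 μM ThS. Peptide was added from a 0.5 mM stock. Plates were read every 15 min (ex 440/em 510) at 37°C, quiescent, with 2 s shaking before reads. At least 3 replicates; lag time is the mean threshold-crossing time ± SD.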

[6] = system: tau K12; assay: Tau K12 inhibition assay, un-seeded; format: biochemical, human; conditions: 50 μM K12, pH 7.4, 37°C
[7] = molecular target: VQIVYK fibers; assay: 1H NMR binding to VQIVYK fibers
[8] = system: amyloid beta(1-42); assay: Amyloid beta fibrillation assay; format: biochemical; conditions: 11.5 μM Aβ1-42, 11.5 μM D-TLKIVW, 10 μM ThT, 100 mM Bicine pH 9.1, 37°C, 4 replicates
Method in brief: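 Aβ1-42 was diluted to 0.2 mg/ml in 50 mM NH4OH and 0.2 μm filtered. Final mix: 11.5 μM Aβ1-42, 10 μM ThT, 23 mM NH4OH, 100 mM Bicine pH 9.1, with or without 11.5 μM test D-peptide. Four replicates were run at 37°C with continuous 960 rpm shaking (1 mm diameter), reading ThT every minute at Ex 444/Em 482.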

[9] = molecular target: tau fiber elongation (Homo sapiens, UniProt P10636); assay: Tau fibrillation kinetic analysis; format: biochemical; conditions: increasing concentrations of inhibitor peptide
Sequence of tau fiber elongation (P10636 186-283 isoform P10636-2 limits assumed): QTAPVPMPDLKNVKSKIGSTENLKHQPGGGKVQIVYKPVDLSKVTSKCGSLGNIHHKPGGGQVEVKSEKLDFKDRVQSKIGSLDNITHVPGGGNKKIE
Method in brief: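 Nucleation (k1) and propagation (k2) rates were fitted from the ThS fibrillation traces of the tau construct assays. The fit used the Finke-Watzky 2-step form, with plateau values fixed first and the remaining parameters fitted by non-linear least-squares regression.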

[10] = system: tau segment VQIVYK, and the K12 and K19 tau constructs; assay: Fibrillation of tau segment VQIVYK and tau constructs K12 and K19; format: biochemical, human
Method in brief: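 Un-seeded ThS fibrillation with peptides at specified molar ratios. For K12/K19: 50 μM protein, 250 mM phosphate pH 7.4, 1 mM DTT, 12.5 μM heparin, 10 μM ThS, 37°C; K12 shaken at 900 rpm, K19 quiescent; read every 15 min (ex 440/em 510). For VQIVYK: 25 mM MOPS pH 7.2 with PTFE beads, room temperature, read every 2 min. At least 3 replicates; lag time is the mean time to cross a threshold.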

[11] = system: tau K19; assay: Electron microscopy of K19 fibrillation; format: biochemical, human; conditions: incubation with peptide; negative stain, 1% uranyl acetate
Method in brief: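 Recombinant K19 (E. coli BL21(DE3); boiled lysate, cation exchange) was incubated at 50 μM with peptide. Buffer was 250 mM sodium phosphate pH 7.4 with 1 mM DTT, 12.5 μM heparin and 10 μM ThS, held quiescent at 37°C. Samples were spotted on glow-discharged carbon/formvar copper grids for 3 min, rinsed with water, stained with 1% uranyl acetate for 90 s, and imaged by TEM.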

[12] = system: HIV-1 infection of TZM-bl cells; assay: Effect of WW61 on poly-lysine mediated enhancement of HIV-1 infection; format: cell-based; conditions: poly-lysine/WW61 100, 20, 4, 0.8, 0.16, 0.032, 0.064 and 0 μg/ml during preincubation with virus
Method in brief: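 The HIV-1 CCR5-tropic molecular clone came from 293T transfection, with p24 by ELISA. Poly-lysine was mixed 1:1 with test compound. 5-fold dilutions (100, 20, 4, 0.8, 0.16, 0.032, […], 0 μg/ml) were preincubated with an equal volume of virus for 5 min at room temperature. Of each, 20 μl went onto 180 μl TZM-bl cells (LTR-lacZ). β-galactosidase in lysates was read 2 days later by luminescence (RLU/s).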

[13] = system: HIV-1 infection of TZM-bl cells; assay: Effect of WW61, GIHKQK and PYKLWN on HIV-1 infection; format: cell-based; conditions: 150, 30, 6, 1.2 and 0 μg/ml during preincubation with virus
[14] = molecular target: T1, tau VQIVYK segment fibers (Homo sapiens); assay: NMR
T1 chain: VQIVYK

CGGG-(D)-LKTWIV [nanogold-D-LKTWIV]
nanogold at fiber ends, significance vs nanogold alone [1]: does not differ significantly from nanogold alone
nanogold bound to fibers, significance vs nanogold alone [2]: does not differ significantly from nanogold alone

CGGG-(D)-TLKIVW [nanogold-D-TLKIVW]
number of fiber-bound nanogold particles localizing to fiber ends (xend), n = 86 ([1]; n = 86, 10 nM conjugate, 1.67 μM K19 fibers, pH 7.2, 1 hour): 49
nanogold at fiber ends, significance vs nanogold alone [1]: significantly different from nanogold alone
nanogold bound to fibers, significance vs nanogold alone [2]: significantly different from nanogold alone

D-LKTWIV
change in indole proton chemical shift with soluble VQIVYK [3]: Only a slight change in the chemical shifts
VQIVYK fibrillation inhibition, equimolar peptide [4]: little inhibitory effect
K19 fibrillation inhibition, equimolar peptide [5]: little inhibitory effect

D-TIKWVL
VQIVYK fibrillation inhibition, equimolar peptide [4]: little inhibitory effect
K19 fibrillation inhibition, equimolar peptide [5]: little inhibitory effect

D-TIWKVL
VQIVYK fibrillation inhibition, equimolar peptide [4]: little inhibitory effect
K19 fibrillation inhibition, equimolar peptide [5]: little inhibitory effect

D-TLKIVW
delay of K12 fibrillation, five-fold molar excess ([6]; five-fold molar excess, some experimental replicates): more than two weeks in some experimental replicates
K12 fiber formation delay, sub-equimolar peptide ([6]; sub-equimolar concentration relative to K12): delays fiber formation even at sub-equimolar concentration
change in indole proton chemical shift with soluble VQIVYK [3]: Only a slight change in the chemical shifts
estimated affinity constant for fibers ([7]; 1H NMR, 500 MHz, fibers containing 0 to 1500 μM VQIVYK monomers): low micromolar range
standard free binding energy (ΔGbinding) ([7]; from apparent Kd of 2 μM, VQIVYK fibers): ~ 7.4 kcal/mol and 7.4 kcal/mol
block of amyloid beta fibrillation [8]: unable to block the fibrillation of amyloid beta
fiber elongation rate [9]: fiber elongation rate decreases in the presence of increasing concentrations of inhibitor peptide
lag time in un-seeded reactions ([10]; un-seeded reactions): large increase in lag time
VQIVYK fiber formation delay, sub-equimolar peptide ([4]; sub-equimolar concentration relative to VQIVYK): delays fiber formation even at sub-equimolar concentration
K19 fibrillation by electron microscopy [11]: prevents K19 fibrillation

H-[W-H-K-chAla-W-hydroxyTic]-OH [WW61]
effect on poly-lysine mediated HIV infectivity [12]: no inhibitory effect on poly-lysine mediated HIV infectivity
effect on HIV infectivity in the absence of SEVI [13]: does not affect HIV infectivity

L-TLKIVW
effectiveness of diastereomer relative to D-TLKIVW ([10]; diastereomer compared with D-TLKIVW, ThS fluorescence): less effective than D-TLKIVW

B1: D-TLKIVW (peptide)
chain: [dT][dL][dK][dI][dV][dW]
Kd [14]: ~2000 nM
